Measurements reported in ChEMBL document CHEMBL2176966, “Discovery of 6,7-dihydro-5H-pyrrolo[2,3-a]pyrimidines as orally available G protein-coupled receptor 119 agonists” (J Med Chem, 2012).
Activity calls are given as the source filed them. The rule behind the calls is not given here.

How the values were obtained:
[1] = Half life in rat at 30 mg/kg; format: ADME, organism-based; set-up: dose 30 mg/kg; conditions: in vivo
[2] = target: T1, Glucose-dependent insulinotropic receptor (Homo sapiens, UniProt Q8TDV5); assay: Agonist activity at human GPR119 receptor expressed in CHO-K1 cells co-expressing 6CRE-luciferase gene after 5 hrs by luciferase reporter gene assay; format: functional, cell-based; conditions: read-out: pEC50 (converted)
T1 sequence (Q8TDV5 whole entry): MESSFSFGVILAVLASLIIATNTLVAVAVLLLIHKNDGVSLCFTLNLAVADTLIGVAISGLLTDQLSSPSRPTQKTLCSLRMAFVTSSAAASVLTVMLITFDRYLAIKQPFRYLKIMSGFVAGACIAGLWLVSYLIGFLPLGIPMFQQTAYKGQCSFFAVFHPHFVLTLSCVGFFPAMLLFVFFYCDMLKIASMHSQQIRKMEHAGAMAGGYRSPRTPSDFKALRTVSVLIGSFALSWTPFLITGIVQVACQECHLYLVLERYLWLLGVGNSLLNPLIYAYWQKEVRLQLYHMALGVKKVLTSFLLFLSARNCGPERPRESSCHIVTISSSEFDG

[3] = Cmax in rat at 30 mg/kg; format: ADME, organism-based; set-up: dose 30 mg/kg; conditions: in vivo
[4] = Cmax in mouse at 30 mg/kg; format: ADME, organism-based; set-up: dose 30 mg/kg; conditions: in vivo
PCC = assay: Induction of GLP1 secretion in C57BL/6 mouse PCC cells at 0.1 to 1 uM after 24 hrs; format: functional, cell-based
Outline: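 Primary colonic crypts were isolated from mouse colon by three 15 min, 37 °C digests with collagenase II, dispase I, DNase I and hyaluronidase, then pooled and washed. Crypts were seeded on Matrigel-coated plates in high-glucose DMEM with 10% FBS and allowed to attach for 24 h. GLP-1 secretion was then assayed as for GLUTag cells (2 h KRB exposure, electrochemiluminescent active GLP-1 immunoassay).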

Mus musculus [5] = assay: Increase in GLP-1 level in GPR119 transgenic wild type mouse at 30 mg/kg, po after 60 mins by electrochemiluminescence assay relative to control; format: functional
Outline: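 Wild-type and GPR119 knockout mice, fasted overnight, received vehicle (0.5% HPMC/0.1% Tween80) or 30 mg/kg by oral gavage at 10 mL/kg. At 60 min, blood was taken by cardiac puncture under isoflurane into chilled K2-EDTA tubes with DPP-4 inhibitor and aprotinin (250 KIU/mL). Plasma was spun at 4 °C and stored at −80 °C. Total GLP-1 was measured by electrochemiluminescence immunoassay; n = 10.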

Rattus norvegicus [6] = species on record: Rattus norvegicus; assay: Potentiation of 12 mM of glucose-induced insulin secretion in rat islet at 0.3 uM
Mus musculus [7] = assay: Toxicity in C57BL/6 mouse assessed as effect on food intake at 10 mg/kg, po measured up to 24 hrs; format: organism-based; set-up: dose 10 mg/kg, route oral; conditions: in vivo
Outline: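 Individually housed male C57BL/6 mice were fasted overnight and given 10 mg/kg. Normal-chow hoppers were weighed and returned. Hopper weights were recorded at 1, 2, 4, 6 and 24 h post-dose and compared with vehicle-treated mice.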

[8] = Oral bioavailability in mouse at 30 mg/kg; format: ADME, organism-based; conditions: in vivo
[9] = Clearance in rat at 30 mg/kg; format: ADME, organism-based; set-up: dose 30 mg/kg; conditions: in vivo
[10] = Ratio of drug level brain to plasma in rat at 30 mg/kg; format: ADME, organism-based; set-up: dose 30 mg/kg; conditions: read-out: BPR
MAO-B = target: T2, MAO-B (Homo sapiens, UniProt P27338); assay: Inhibition of MAO-B at 10 uM
T2 sequence (P27338 whole entry): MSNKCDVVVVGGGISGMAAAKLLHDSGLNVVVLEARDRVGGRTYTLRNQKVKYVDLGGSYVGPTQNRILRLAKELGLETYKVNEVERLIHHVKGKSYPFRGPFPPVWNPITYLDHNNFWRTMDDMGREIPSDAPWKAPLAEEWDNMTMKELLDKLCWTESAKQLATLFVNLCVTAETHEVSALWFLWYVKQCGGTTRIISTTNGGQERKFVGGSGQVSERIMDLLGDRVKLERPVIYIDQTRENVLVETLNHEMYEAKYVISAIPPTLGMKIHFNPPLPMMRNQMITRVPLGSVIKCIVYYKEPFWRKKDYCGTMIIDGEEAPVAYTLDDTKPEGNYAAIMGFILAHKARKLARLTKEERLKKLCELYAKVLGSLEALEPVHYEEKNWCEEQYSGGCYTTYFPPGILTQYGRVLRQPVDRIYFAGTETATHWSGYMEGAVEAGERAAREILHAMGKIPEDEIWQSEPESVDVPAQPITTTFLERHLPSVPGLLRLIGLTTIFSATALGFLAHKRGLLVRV
Outline: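 Compound was tested at 10 μM in a panel of 68 receptors, ion channels and enzymes. Percent inhibition or stimulation was recorded.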

Mus musculus [11] = assay: Increase in glucagon level in GPR119 transgenic wild type mouse at 30 mg/kg, po after 60 mins relative to control; format: functional
Outline: (§1)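 Wild-type and GPR119 knockout mice, fasted overnight, were dosed by oral gavage (30 mg/kg, 10 mL/kg, 0.5% HPMC/0.1% Tween80 vehicle). Plasma was obtained from cardiac blood at 60 min in chilled K2-EDTA containing DPP-4 inhibitor and aprotinin, then stored at −80 °C. Hormone levels were compared with vehicle; n = 8–10.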

Mus musculus [12] = assay: Increase in glucagon level in GPR119 knockout mouse at 30 mg/kg, po after 60 mins; format: functional, organism-based; set-up: dose 30 mg/kg; outline: as §1
Rattus norvegicus [13] = assay: Antihyperglycemic activity in Sprague-Dawley rat assessed as reduction of acetaminophen AUC (0 to 2 hrs) at 10 mg/kg, po relative to control; format: functional; set-up: scale not given: the % may be the effect or the level left
Outline: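 Male Sprague-Dawley rats, fasted overnight, dosed orally at 10 mL/kg in 0.5% HPMC/0.1% Tween80 (vehicle or compound) at −120 min. Pramlintide (15 μg) was given to a positive-control cohort at −15 min. Baseline plasma was taken at time 0, then acetaminophen (65 mg) by gavage. The plasma acetaminophen concentration–time profile was followed for 3 h; AUC 0–2 h was compared with vehicle.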

[14] = Clearance in mouse at 30 mg/kg; format: ADME, organism-based; set-up: dose 30 mg/kg; conditions: in vivo
[15] = Oral bioavailability in rat at 30 mg/kg; format: ADME, organism-based; conditions: in vivo
Rattus norvegicus [16] = assay: Increase of C-peptide level in Wistar rat at 10 mg/kg, po after 10 to 90 mins; format: functional, organism-based; set-up: dose 10 mg/kg
Outline: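 Male Wistar rats (300–350 g) with jugular and femoral vein catheters, one week post-surgery, fasted overnight. Randomized to vehicle (n = 19) or oral compound (n = 8). About 90 min after gavage, a hyperglycemic clamp was started: a glucose bolus into the femoral vein, then variable-rate infusion holding glucose at 190–210 mg/dL. Serum C-peptide was measured by RIA, first phase 0–5 min and second phase 10–90 min.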

[17] = Volume of distribution at steady state in mouse at 30 mg/kg; format: ADME, organism-based; set-up: dose 30 mg/kg; conditions: in vivo, read-out: Vdss
[18] = Induction of GLP1 secretion in mouse GLUTag cells after 2 hrs; format: functional, cell-based
Outline: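 GLUTag cells were grown to 80% confluence on Matrigel-coated plates in DMEM with 2 mM L-glutamine and 10% FBS. They were preincubated 30 min in Krebs-Ringer buffer (10 mM D-glucose, 0.1% BSA, DPP-IV inhibitor). Compound was then added at varying concentrations in the same buffer for 2 h at 37 °C, 5% CO2. Cleared supernatant was assayed for amidated (active) GLP-1 by sandwich electrochemiluminescence immunoassay.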

Mus musculus [19] = assay: Increase in PYY level in GPR119 transgenic wild type mouse at 30 mg/kg, po after 60 mins relative to control; format: functional; outline: as §1

For `CC(C)OC(=O)N1CCC(Oc2ncnc3c2CCN3c2ccc(S(C)(=O)=O)cc2F)CC1`, the half-life [1] was 8.7 h, the EC50 [2] was 50.1 nM and the Cmax [3] was 9 µM. For the same compound, the Cmax [4] was 8.4 µM, the Activity (PCC) was “Active” and the “fold change (FC)” value (Mus musculus [5]) was 4. The Activity (Rattus norvegicus [6]) was “Active”, the Activity (Mus musculus [7]) was “Non-toxic” and the bioavailability [8] was 40%. It also gave a clearance [9] of 8.4 mL/min/kg, a Kp [10] of 0.7 and an inhibition at 10 µM (MAO-B) of 54%. For the same compound, the “fold change (FC)” value (Mus musculus [11]) was 2, the Activity (Mus musculus [12]) was “inactive” and the Activity (Rattus norvegicus [13]) was 27%. For the same compound, the clearance [14] was 7.2 mL/min/kg, the bioavailability [15] was 66% and the Activity (Rattus norvegicus [16]) was “Active”. For the same compound, the Vd [17] was 0.7 L/kg, the EC50 [18] was 20 nM and the “fold change (FC)” value (Mus musculus [19]) was 3.
